Converted amounts (≈) assume the structure as drawn.
Columns and labels:
Cytochrome P450 2D6 = Cytochrome P450 2D6 (Homo sapiens, UniProt P10635); experiment: Inhibition of CYP2D6; type: ADME
How it was run: (§1)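 Inhibition tested separately against P450 isoforms 2C9, 2D6 and 3A4, with test concentrations up to 30 μM.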

[1] = Half life in rat at 3 mg/kg, iv; type: ADME, organism-based; set-up: dose 3 mg/kg, route intravenous; conditions: in vivo
[2] = Half life in rat at 10 mg/kg, po; type: ADME, organism-based; set-up: dose 10 mg/kg, route oral; conditions: in vivo
How it was run: (§2)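 Single-dose oral and intravenous administration in rats. Plasma PK parameters were derived from these dosings: clearance and Vss after iv dosing, and Cmax and AUC after oral dosing.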

Cytochrome P450 3A4 [3] = biological target: T1, Cytochrome P450 3A4 (Homo sapiens, UniProt P08684); experiment: Inhibition of CYP3A4; type: ADME; how it was run: as §1
T1 sequence (P08684 whole entry): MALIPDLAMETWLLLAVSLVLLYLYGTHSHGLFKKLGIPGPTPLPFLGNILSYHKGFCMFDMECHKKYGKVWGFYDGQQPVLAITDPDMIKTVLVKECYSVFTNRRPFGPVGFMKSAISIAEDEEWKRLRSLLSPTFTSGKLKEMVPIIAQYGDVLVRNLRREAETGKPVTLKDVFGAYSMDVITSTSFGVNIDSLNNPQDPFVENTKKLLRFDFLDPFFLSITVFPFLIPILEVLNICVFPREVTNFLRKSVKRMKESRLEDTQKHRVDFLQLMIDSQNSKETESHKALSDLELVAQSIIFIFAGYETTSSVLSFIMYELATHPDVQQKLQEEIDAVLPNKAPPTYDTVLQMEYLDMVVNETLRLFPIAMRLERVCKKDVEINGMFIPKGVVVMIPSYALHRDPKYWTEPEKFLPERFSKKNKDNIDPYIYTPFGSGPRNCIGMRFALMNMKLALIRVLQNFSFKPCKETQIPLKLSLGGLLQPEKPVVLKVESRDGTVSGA

Rattus norvegicus [4] = experiment: (§3) AUC in rat at 10 mg/kg, po; type: ADME, organism-based, Plasma; set-up: dose 10 mg/kg, route oral; conditions: in vivo
Rattus norvegicus [5] = experiment: (§4) Oral bioavailability in rat at 10 mg/kg; type: ADME, organism-based; conditions: in vivo; how it was run: as §2
Cytochrome P450 2C9 = Cytochrome P450 2C9 (Homo sapiens, UniProt P11712); experiment: Inhibition of CYP2C9; type: ADME; how it was run: as §1
Chain of Cytochrome P450 2C9 (P11712 whole entry): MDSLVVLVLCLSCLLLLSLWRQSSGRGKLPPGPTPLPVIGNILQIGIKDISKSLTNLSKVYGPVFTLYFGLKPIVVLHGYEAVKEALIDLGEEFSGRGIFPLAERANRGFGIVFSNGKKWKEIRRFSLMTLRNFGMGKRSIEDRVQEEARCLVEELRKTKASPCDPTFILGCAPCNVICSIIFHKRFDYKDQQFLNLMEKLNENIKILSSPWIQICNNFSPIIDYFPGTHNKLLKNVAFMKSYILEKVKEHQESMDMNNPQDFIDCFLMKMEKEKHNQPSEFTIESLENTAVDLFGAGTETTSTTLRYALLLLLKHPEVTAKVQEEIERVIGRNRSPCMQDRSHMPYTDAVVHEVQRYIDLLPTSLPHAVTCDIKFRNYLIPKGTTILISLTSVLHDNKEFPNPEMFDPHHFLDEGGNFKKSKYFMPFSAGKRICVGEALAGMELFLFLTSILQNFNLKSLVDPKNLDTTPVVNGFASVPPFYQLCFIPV

[6] = Clearance in rat at 3 mg/kg, iv; type: ADME, organism-based; set-up: dose 3 mg/kg, route intravenous; conditions: in vivo
Rattus norvegicus [7] = experiment: (§5) AUC in rat at 3 mg/kg, iv; type: ADME, organism-based, Plasma; set-up: dose 3 mg/kg, route intravenous; conditions: in vivo; how it was run: as §2
[8] = Cmax in rat at 10 mg/kg, po; type: ADME, organism-based; set-up: dose 10 mg/kg, route oral; conditions: in vivo
[9] = as §3; type: ADME, organism-based, Plasma; set-up: dose 10 mg/kg, route oral; conditions: plasma
[10] = Solubility of the compound; type: physicochemical
How it was run: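 Kinetic aqueous solubility, determined at pH 6.8 and reported in […].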

Caco-2 = experiment: Permeability across human Caco2 cell membrane; type: ADME, cell-based
[11] = as §4; type: ADME, organism-based; conditions: in vivo; how it was run: as §2
[12] = as §5; type: ADME, organism-based, Plasma; set-up: dose 3 mg/kg, route intravenous; conditions: plasma; how it was run: as §2
[13] = tested on: Human immunodeficiency virus 1; experiment: Antiviral activity against R5 tropic HIV1 Ba-L infected in human PBMC assessed as inhibition of […] antigen expression; type: functional, organism-based; conditions: Human immunodeficiency virus 1, Ba-L
[14] = tested on: Human immunodeficiency virus 1; experiment: Antiviral activity against multidrug-resistant R5 tropic HIV1 MM infected in human PBMC assessed as inhibition of […] antigen expression; type: functional, organism-based; conditions: Human immunodeficiency virus 1, MM
Cytochrome P450 3A4 [15] = biological target: T1, Cytochrome P450 3A4; experiment: Inhibition of CYP3A4 upto 30 uM; type: ADME; how it was run: as §1
[16] = biological target: C-C chemokine receptor type 5 (Homo sapiens, UniProt P51681); experiment: Antagonist activity at human CCR5 expressed in CHO cells assessed as inhibition of MIP-1alpha-induced calcium mobilization Ca assay; type: functional, cell-based
Chain of C-C chemokine receptor type 5 (P51681 whole entry): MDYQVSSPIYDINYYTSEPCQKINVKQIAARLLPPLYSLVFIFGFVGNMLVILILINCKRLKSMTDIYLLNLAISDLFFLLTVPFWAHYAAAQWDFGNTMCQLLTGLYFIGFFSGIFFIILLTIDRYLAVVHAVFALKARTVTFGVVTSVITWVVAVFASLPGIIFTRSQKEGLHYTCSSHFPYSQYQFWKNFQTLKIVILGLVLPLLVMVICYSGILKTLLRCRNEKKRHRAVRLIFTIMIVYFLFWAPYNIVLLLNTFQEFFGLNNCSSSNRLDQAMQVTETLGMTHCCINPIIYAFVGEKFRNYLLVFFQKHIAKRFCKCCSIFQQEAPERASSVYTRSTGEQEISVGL

[17] = Aqueous solubility of the compound at pH 6.8; type: physicochemical; conditions: buffer
How it was run: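 Kinetic aqueous solubility at pH 6.8, reported in μg/mL.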

Chain of Cytochrome P450 2D6 (P10635 whole entry, canonical isoform): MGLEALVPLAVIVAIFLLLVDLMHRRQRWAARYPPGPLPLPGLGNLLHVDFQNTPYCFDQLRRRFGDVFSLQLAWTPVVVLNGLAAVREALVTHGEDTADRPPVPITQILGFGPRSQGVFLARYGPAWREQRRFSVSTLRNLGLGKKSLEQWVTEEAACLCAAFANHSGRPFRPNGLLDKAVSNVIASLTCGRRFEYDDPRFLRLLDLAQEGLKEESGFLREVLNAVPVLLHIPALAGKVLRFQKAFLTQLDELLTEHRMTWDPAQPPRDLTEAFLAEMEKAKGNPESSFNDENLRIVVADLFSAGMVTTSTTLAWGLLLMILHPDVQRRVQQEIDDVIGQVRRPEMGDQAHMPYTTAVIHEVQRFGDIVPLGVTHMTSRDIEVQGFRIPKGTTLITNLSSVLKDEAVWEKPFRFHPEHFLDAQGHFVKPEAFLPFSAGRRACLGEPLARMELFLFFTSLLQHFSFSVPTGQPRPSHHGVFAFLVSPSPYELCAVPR

Compound	IC50 (Cytochrome P450 2D6)	half-life [2]	IC50 (Cytochrome P450 3A4 [3])	IC50 (Cytochrome P450 2C9)	Cmax [8]	AUC [9]	solubility [10]	bioavailability [11]	other results
CCCCN1C(=O)[C@H](CC2CCCCC2)NC(=O)C12CCN(Cc1ccc(Oc3ccc(C(=O)O)cc3)cc1)CC2.Cl	> 30 µM	48.4 min	24.9 µM	8.8 µM	2400 ng/mL	–	–	–	half-life [1]: 11.1 min; AUC (Rattus norvegicus [4]): 10532 ng·h/mL; F (Rattus norvegicus [5]): 34%; clearance [6]: 16 mL/min/kg; AUC (Rattus norvegicus [7]): 3091 ng·h/mL
CCCCN1C(=O)[C@@H]([C@@H](O)C2CCCCC2)NC(=O)C12CCN(Cc1ccc(Oc3ccc(C(=O)O)cc3)cc1)CC2.Cl	> 30 µM	35.2 min	> 30 µM	18 µM	70 ng/mL	67.5 ng·h/mL	81 µM	–	–
CCCCN1C(=O)[C@H]([C@H](O)C2CCCCC2)NC(=O)C12CCN(Cc1ccc(Oc3ccc(C(=O)O)cc3)cc1)CC2	> 30 µM	14.4 min	> 30 µM	> 30 µM	280 ng/mL	126 ng·h/mL	85 µM (≈ 49.1 µg/mL)	–	permeability (Caco-2): 1.6 ×10⁻⁶ cm/s
CCCCN1C(=O)[C@H]([C@@H](O)C2CCCCC2)NC(=O)C12CCN(Cc1ccc(Oc3ccc(C(=O)O)cc3)cc1)CC2.Cl	> 30 µM	19.2 min	> 30 µM	> 30 µM	260 ng/mL	213 ng·h/mL	80 µM	6.5%	half-life [1]: 16.2 min; clearance [6]: 50.9 mL/min/kg; permeability (Caco-2): 2.1 ×10⁻⁶ cm/s; AUC [12]: 988 ng·h/mL
Cc1ccc(-c2ccc3c(c2)C=C(C(=O)Nc2ccc(C[N+](C)(C)C4CCOCC4)cc2)CCC3)cc1	–	–	–	–	–	–	–	–	IC50 [13]: 0.028 µM; IC50 [14]: 0.014 µM
CCCCN1C(=O)[C@@H]([C@H](O)C2CCCCC2)NC(=O)C12CCN(Cc1ccc(Oc3ccccc3)cc1)CC2.Cl	9.8 µM	–	> 30 µM	3.7 µM	–	–	–	–	inhibition (INH) (Cytochrome P450 3A4 [15]): Not Active
CCCCN1C(=O)[C@@H]([C@H](O)C(C)C)NC(=O)C12CCN(Cc1ccc(Oc3ccccc3)cc1)CC2	> 30 µM	–	> 30 µM	> 30 µM	–	–	–	–	IC50 [16]: 0.084 µM
Cc1c(O)cccc1C(=O)N[C@@H](CSc1ccccc1)[C@H](O)CN1C[C@H]2CCCC[C@H]2C[C@H]1C(=O)NC(C)(C)C	–	–	–	–	–	–	–	–	IC50 [14]: > 1 µM
CCCCN1C(=O)C(CC2CCCCC2)NC(=O)C12CCN(Cc1ccc(Oc3ccccc3)cc1)CC2.Cl (racemic)	7.8 µM	103 min	–	5.5 µM	–	–	–	1.9%	solubility [17]: < 0.2 µg/mL; AUC (Rattus norvegicus [7]): 400 ng·h/mL
CCCCN1C(=O)C(CC(C)C)NC(=O)C12CCN(Cc1ccc(Oc3ccccc3)cc1)CC2.Cl (racemic)	4.6 µM	75.7 min	19.7 µM	5.9 µM	–	–	–	1.3%	AUC (Rattus norvegicus [7]): 372 ng·h/mL
CCCCN1C(=O)[C@@H]([C@H](O)C2CCCCC2)NC(=O)C12CCN(Cc1ccc(Oc3ccc(C(=O)O)cc3)cc1)CC2.Cl [APLAVIROC HYDROCHLORIDE]	> 30 µM	120 min	> 30 µM	> 30 µM	2360 ng/mL	3420 ng·h/mL	70 µM	23%	half-life [1]: 21.8 min; clearance [6]: 11.3 mL/min/kg; permeability (Caco-2): 3.8 ×10⁻⁶ cm/s; AUC [12]: 4400 ng·h/mL
COC[C@@H](c1ccc(C(F)(F)F)cc1)N1CCN(C2(C)CCN(C(=O)c3c(C)ncnc3C)CC2)C[C@@H]1C [VICRIVIROC]	–	–	–	–	–	–	–	–	IC50 [13]: 0.004 µM; IC50 [14]: 0.003 µM
